Tests used:
[1] = tested on: polymyxin-susceptible strains of P. aeruginosa and K. pneumoniae; assay: MIC by broth microdilution, polymyxin-susceptible strains; assay type: cell-based
[2] = tested on: polymyxin-resistant clinical isolates of P. aeruginosa, A. baumannii and K. pneumoniae; assay: MIC by broth microdilution, polymyxin-resistant clinical isolates; assay type: cell-based
[3] = tested on: mcr isolates of K. pneumoniae and Escherichia coli; assay: MIC against mcr isolates; assay type: cell-based; settings: mcr isolates (Table S4)
[4] = tested on: polymyxin-resistant P. aeruginosa strain FADDI-PA070; assay: Static time-kill study; assay type: cell-based; settings: for log10 CFU/mL kill: 32 μg/mL, 1–4 h polymyxin B, 0.5–6 h octapeptin C4; for antimicrobial effect in time-kill: 1 or 4 μg/mL
E. coli ATCC 25922 cells [5] = assay: Membrane depolarisation diSC3-5 assay; assay type: cell-based; settings: 30 min incubation
E. coli ATCC 25922 cells [6] = assay: Inner membrane permeabilisation, SYTOX Green flow cytometry; assay type: cell-based; settings: 1 h at 37°C
[7] = Carboxyfluorescein leakage from lipid vesicles; settings: vesicles containing lipid A
Procedure, shortened: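 CF-loaded vesicles (50 mM CF; final lipid 5 µM) were made of POPC, POPC/POPG 4:1 or POPC/lipid A 4:1 in 10 mM HEPES pH 7.4 with 150 mM NaCl. Vesicles were exposed for 20 min to lipopeptide at 128–0.06 µg/mL. Leakage was read as CF de-quenching (ex 485 nm, em 520 nm).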

human red blood cells = assay: Haemolysis of human red blood cells; assay type: cell-based; settings: concentrations up to 100 μg/mL
[8] = Mouse nephrotoxicity model, kidney histopathology; assay type: in vivo, mice; settings: 12 mg/kg sc every 2 h, accumulated dose 72 mg/kg
[9] = tested on: P. aeruginosa FADDI-PA070; assay: MIC against P. aeruginosa FADDI-PA070; assay type: cell-based
[10] = parameters: species or system mice; settings: mouse, in vivo, iv, 10 mg/kg
[11] = assay type: in vitro ADME; settings: rat
[12] = Acute toxicity after subcutaneous dose in mice; assay type: in vivo; settings: subcutaneous dose of 40 mg/kg

Substance	MIC [1] [µg/mL]	MIC [2] [µg/mL]	MIC [3] [µg/mL]	log10 CFU/mL kill [4]	antimicrobial effect in time-kill [4]	membrane depolarisation (E. coli ATCC 25922 cells [5])	membrane disruption (SYTOX Green uptake) (E. coli ATCC 25922 cells [6])	leakage from lipid vesicles [7]	haemolysis (human red blood cells)	kidney histopathology lesions [8]	MIC [9] [µg/mL]	final log10 CFU/mL reduction ([4]; 24 h, after regrowth)	half-life [10] [h]	total clearance [10] [mL/min/kg]	plasma protein binding [11] [%]	acute toxic effects [12]
colistin	0.25 to 1	4 to 128	4 to 16	poor killing activity	no antimicrobial effect	induced membrane depolarisation	disrupted both the outer and inner membranes	destabilised the membrane	no detectable haemolysis	severe Grade 1–2 lesions	–	–	–	–	–	–
polymyxin B	0.25 to 1	4 to 128	4 to 16	six	no antimicrobial effect	induced membrane depolarisation	disrupted both the outer and inner membranes	destabilised the membrane	–	–	≥ 128	three	3.6	7.3	83	acute toxic effects
